Assay results published in ChEMBL document CHEMBL5528013 (Eur J Med Chem, 2024).

Assays:
[1] = system: MOLM-14; experiment: Antiproliferative activity against human MOLM-14 cells assessed as inhibition of cell growth incubated for 72 hrs by resazurin dye based assay; assay type: functional; settings: MOLM-14, 72 h
Outline: (§1)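 Logarithmic-phase cells were seeded at 5000 per well and treated 24 h later, in triplicate, with various concentrations for 72 h. MOLM14 lines were grown in RPMI with 10 % FBS, and other lines per provider instructions, all at 37 °C and 5 % CO2. Resazurin was then added for 4–6 h and fluorescence read. GI50 was taken from percent growth versus DMSO control, fitted with a variable-slope normalized-response model; at least three runs.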

[2] = system: MOLM-14; experiment: Antiproliferative activity against human MOLM-14 cells harboring FLT3-D835Y mutant assessed as inhibition of cell growth incubated for 72 hrs by resazurin dye based assay; assay type: functional; settings: MOLM-14, 72 h; outline: as §1
[3] = system: MOLM-14; assay type: functional, cell-based; settings: Homo sapiens, MOLM-14, 72 h
[4] = system: K562; experiment: Antiproliferative activity against human K562 cells assessed as inhibition of cell growth incubated for 72 hrs by resazurin dye based assay; assay type: functional; settings: K562, 72 h; outline: as §1

Row | IC50 [1] | IC50 [2] | IC50 [3] | IC50 [4] | Structure (SMILES)
1 | 0.0135 µM | 0.00891 µM | 0.142 µM | > 1 µM | CC(C)c1ccc(Nc2cccc(-c3cnc4cc(-c5cnn(C)c5)ccn34)n2)cc1
2 |  |  |  | > 1 µM | CCc1nc(C(N)=O)c(Nc2ccc(N3CCC(N4CCN(C)CC4)CC3)c(OC)c2)nc1NC1CCOCC1 [GILTERITINIB]
3 | 0.00095 µM | 0.00031 µM | 0.183 µM | 0.262 µM | Cn1cc(-c2ccn3c(-c4cccc(Nc5ccccc5C(F)(F)F)n4)cnc3c2)cn1
4 | 0.018 µM | 0.056 µM | > 1 µM | > 1 µM | Cn1cc(-c2ccn3c(-c4cccc(Nc5cc(C(C)(C)C)nn5-c5ccc(F)cc5)n4)cnc3c2)cn1
5 | 0.099 µM | 0.121 µM | > 1 µM | > 1 µM | CCOC(=O)Cc1ccc(Nc2cccc(-c3cnc4cc(-c5cnn(C)c5)ccn34)n2)cc1
6 | 0.00676 µM | 0.00439 µM | 0.0907 µM | > 1 µM | C=Cc1ccc(Nc2cccc(-c3cnc4cc(-c5cnn(C)c5)ccn34)n2)cc1
7 | 0.278 µM | 0.613 µM | > 1 µM | > 1 µM | Cc1ccc(-n2nc(C(C)(C)C)cc2Nc2cccc(-c3cnc4cc(-c5ccc(S(C)(=O)=O)cc5)ccn34)n2)cc1
8 |  | 0.0419 µM | > 1 µM | > 1 µM | Cn1cc(-c2ccn3c(-c4cccc(Nc5ccc(C(C)(C)C)cc5)n4)cnc3c2)cn1
9 | 0.00609 µM | 0.00491 µM | 0.92 µM |  | Cn1cc(-c2ccn3c(-c4cccc(Nc5ccc6c(c5)OCO6)n4)cnc3c2)cn1
10 | 0.0287 µM | 0.228 µM | 0.458 µM | > 1 µM | Cn1cc(-c2ccn3c(-c4cccc(Cl)n4)cnc3c2)cn1
11 | 0.0183 µM | 0.048 µM | 0.135 µM | > 1 µM | Cn1cc(-c2ccn3c(-c4cccc(Nc5ccc(C#N)cc5)n4)cnc3c2)cn1
12 | 0.00077 µM | 0.00221 µM | 0.0125 µM | > 1 µM | Cn1cc(-c2ccn3c(-c4cccc(Nc5ccc(OCCN6CCCC6)cc5)n4)cnc3c2)cn1
13 |  |  | > 20 µM |  | COc1cc2/c(=N/c3ccc(Br)cc3F)nc[nH]c2cc1OCC1CCN(C)CC1 [VANDETANIB]
14 | 0.00403 µM | 0.00246 µM | 0.259 µM | 0.115 µM | Cn1cc(-c2ccn3c(-c4cccc(Nc5cnccn5)n4)cnc3c2)cn1
15 | 0.11 µM | 0.203 µM | > 1 µM | > 1 µM | CC(C)(C)c1ccc(Nc2cccc(-c3cnc4cc(-c5ccc(S(C)(=O)=O)cc5)ccn34)n2)cc1
16 | 0.0172 µM | 0.0182 µM | 0.0975 µM | > 1 µM | Cn1cc(-c2ccn3c(-c4cccc(NC5CCN(C(=O)OC(C)(C)C)CC5)n4)cnc3c2)cn1
17 | 0.0193 µM | 0.0499 µM | 0.462 µM | > 1 µM | Cn1cc(-c2ccn3c(-c4cccc(Nc5ccc(OC(F)(F)F)cc5)n4)cnc3c2)cn1
18 | 0.0169 µM | 0.167 µM | 0.293 µM | > 1 µM | Cn1cc(-c2ccn3c(-c4ccc(Cl)cc4)cnc3c2)cn1
19 | 0.0519 µM | 0.259 µM | 0.794 µM | > 1 µM | Cn1cc(-c2ccn3c(-c4cccc(N5CCN(C(=O)OC(C)(C)C)CC5)n4)cnc3c2)cn1
20 | 0.00238 µM | 0.00165 µM | 0.0144 µM | 0.274 µM | COc1ccccc1Nc1cccc(-c2cnc3cc(-c4cnn(C)c4)ccn23)n1
21 | 0.00224 µM | 0.0032 µM | 0.0289 µM | 0.132 µM | Cn1cc(-c2ccn3c(-c4cccc(Nc5cccc(C(F)(F)F)c5)n4)cnc3c2)cn1

Row | IC50 [1] | IC50 [2] | IC50 [3] | IC50 [4] | Structure (SMILES)
22 | 0.00019 µM | 0.00077 µM | 0.0098 µM | > 1 µM | Cn1cc(-c2ccn3c(-c4cccc(Nc5ccc(OCCN6CCCCC6)cc5)n4)cnc3c2)cn1
23 |  | 0.00567 µM | 0.0189 µM | 0.219 µM | Cc1ccc(Nc2cccc(-c3cnc4cc(-c5cnn(C)c5)ccn34)n2)cc1
24 | 0.001 µM | 0.00183 µM | 0.0071 µM | > 1 µM | Cn1cc(-c2ccn3c(-c4cccc(Nc5ccc(OCCN6CCOCC6)cc5)n4)cnc3c2)cn1
25 | 0.0766 µM | 0.0766 µM | 0.792 µM | > 1 µM | Cn1cc(-c2ccn3c(-c4cccc(Nc5ccc(C(=O)OC(C)(C)C)cc5)n4)cnc3c2)cn1
26 | 0.0333 µM | 0.0189 µM | 0.16 µM | > 1 µM | Cn1cc(-c2ccn3c(-c4cccc(Nc5ccc(C(F)(F)F)cc5)n4)cnc3c2)cn1
27 | 0.00172 µM | 0.00087 µM | 0.00998 µM | > 1 µM | Cn1cc(-c2ccn3c(-c4cccc(Nc5ccc6c(c5)OCCO6)n4)cnc3c2)cn1
28 | 0.233 µM | 0.177 µM | > 1 µM | > 1 µM | COC(=O)c1ccc(C)c(Nc2cccc(-c3cnc4cc(-c5cnn(C)c5)ccn34)n2)c1
29 | 0.0038 µM | 0.00259 µM | 0.0326 µM | 0.21 µM | Cn1cc(-c2ccn3c(-c4cccc(Nc5cc(C(C)(C)C)nn5C)n4)cnc3c2)cn1
30 | 0.0295 µM | 0.591 µM | 0.304 µM | > 1 µM | Cn1cc(-c2ccn3c(-c4cccc(Cl)c4)cnc3c2)cn1
31 | 0.00695 µM | 0.0275 µM | 0.105 µM | 0.96 µM | COc1cc(Nc2cccc(-c3cnc4cc(-c5cnn(C)c5)ccn34)n2)cc(OC)c1OC
32 | 0.0288 µM | 0.0231 µM | 0.337 µM | 0.736 µM | Cn1cc(-c2ccn3c(-c4cccc(Nc5ccc(Cl)cc5)n4)cnc3c2)cn1
33 | 0.00325 µM | 0.00141 µM | 0.239 µM | > 1 µM | Cn1cc(-c2ccn3c(-c4cccc(Nc5ccc(N6CCOCC6)cc5)n4)cnc3c2)cn1
34 | 0.00682 µM | 0.00519 µM | 0.315 µM | 0.923 µM | Cn1cc(-c2ccn3c(-c4cccc(Nc5ccc([N+](=O)[O-])cc5)n4)cnc3c2)cn1
35 | 0.397 µM | > 1 µM | > 1 µM | > 1 µM | Cn1cc(-c2ccn3c(-c4ccccc4Cl)cnc3c2)cn1
36 | 0.00131 µM | 0.0059 µM | 0.566 µM | 0.119 µM | Cn1cc(-c2ccn3c(-c4cccc(NCc5c(F)cccc5F)n4)cnc3c2)cn1
37 | 0.0043 µM | 0.00532 µM | 0.0542 µM | 0.688 µM | Cn1nc(C(C)(C)C)cc1Nc1cccc(-c2cnc3cc(-c4ccc(S(C)(=O)=O)cc4)ccn23)n1
38 | 0.00903 µM | 0.00362 µM | 0.294 µM | 0.927 µM | CCc1ccc(Nc2cccc(-c3cnc4cc(-c5cnn(C)c5)ccn34)n2)cc1
39 | 0.00051 µM | 0.00087 µM | 0.00742 µM | 0.924 µM | CCN(CC)CCOc1ccc(Nc2cccc(-c3cnc4cc(-c5cnn(C)c5)ccn34)n2)cc1
40 | 0.162 µM | 0.414 µM | > 1 µM | > 1 µM | Cc1ccc(-n2nc(C(C)(C)C)cc2Nc2cccc(-c3cnc4cc(-c5cnn(C)c5)ccn34)n2)cc1
41 | 0.101 µM | 0.353 µM | 0.426 µM | > 1 µM | CC1CN(c2cccc(-c3cnc4cc(-c5cnn(C)c5)ccn34)n2)CCN1C(=O)OC(C)(C)C (stereo not given)
